According to ChEMBL document CHEMBL2321767, “Synthesis and anticonvulsant activity of bioisosteres of trimethadione, N-derivative-1,2,3-oxathiazolidine-4-one-2,2-dioxides from α-hydroxyamides” (Bioorg Med Chem, 2013):
The source made the active and inactive calls.

Columns and labels:
Mus musculus [1] = test: Neurotoxicity against Swiss albino mouse at 30 mg/kg, ip measured after 0.5 hrs by rotarod test; format: toxicity, organism-based; set-up: dose 30 mg/kg, route intraperitoneal; details: in vivo
In short: (§1)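 Male Swiss albino mice (18–25 g) dosed ip at 30 or 100 mg/kg in 30% PEG 400/10% water. Minimal neurotoxicity checked on the rotarod 0.5 and 4 h after dosing, as failure to keep balance on the rotating rod. Reported as affected/tested, 5 mice per group.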

Mus musculus [2] = test: Anticonvulsant activity in Swiss albino mouse assessed as protection against maximal electric shock-induced tonic-clonic seizures at 30 mg/kg, ip measured after 0.5 hrs relative to control; format: functional, organism-based; set-up: dose 30 mg/kg
In short: (§2)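 Adult male Swiss albino mice (18–25 g) dosed ip with 30 or 100 mg/kg in 30% PEG 400/10% water, 0.01 mL/g. MES tested 0.5 and 4 h later: electroshock via ear clips. Protection means no hind-limb tonic extension. Result reported as mice protected out of mice tested (3 per group).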

Mus musculus [3] = test: Neurotoxicity against Swiss albino mouse at 100 mg/kg, ip measured after 0.5 hrs by rotarod test; format: toxicity, organism-based; set-up: dose 100 mg/kg, route intraperitoneal; details: in vivo; in short: as §1
Mus musculus [4] = test: Neurotoxicity against Swiss albino mouse at 100 mg/kg, ip measured after 4 hrs by rotarod test; format: toxicity, organism-based; set-up: dose 100 mg/kg, route intraperitoneal; details: in vivo; in short: as §1
Mus musculus [5] = test: Anticonvulsant activity in Swiss albino mouse assessed as protection against maximal electric shock-induced tonic-clonic seizures at 100 mg/kg, ip measured after 4 hrs relative to control; format: functional, organism-based; set-up: dose 100 mg/kg; in short: as §2
Mus musculus [6] = test: Neurotoxicity against Swiss albino mouse at 30 mg/kg, ip measured after 4 hrs by rotarod test; format: toxicity, organism-based; set-up: dose 30 mg/kg, route intraperitoneal; details: in vivo; in short: as §1
Mus musculus [7] = test: Anticonvulsant activity in Swiss albino mouse assessed as protection against scPTZ-induced tonic-clonic seizures at 30 mg/kg, ip measured after 4 hrs relative to control; format: functional, organism-based; set-up: dose 30 mg/kg
In short: (§3)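 Adult male Swiss albino mice (18–25 g) given test substance ip at 30 or 100 mg/kg in 30% PEG 400/10% water. At 0.5 or 4 h, PTZ 85 mg/kg sc (0.5% in 0.9% saline) into the posterior midline. Mice observed 30 min. Protection means no threshold seizure, i.e. no clonic spasm lasting ≥5 s. Scored as protected/tested, 2 mice per group.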

Mus musculus [8] = test: Toxicity against Swiss albino mouse assessed as mortality at 30 to 100 mg/kg, ip; format: organism-based; set-up: dose 30-100 mg/kg, route intraperitoneal; details: in vivo
In short: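 Adult male Swiss albino mice (18–25 g; 12 h light/dark cycle, free food and water) were dosed ip at 30 and 100 mg/kg in 30% PEG 400 and 10% water, 0.01 mL/g body weight. Testing was at 0.5 and 4 h in the MES, scPTZ and RotoRod assays, with deaths recorded during these assays.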

Mus musculus [9] = test: Anticonvulsant activity in Swiss albino mouse assessed as protection against scPTZ-induced tonic-clonic seizures at 30 mg/kg, ip measured after 0.5 hrs relative to control; format: functional, organism-based; set-up: dose 30 mg/kg; in short: as §3
Mus musculus [10] = test: Anticonvulsant activity in Swiss albino mouse assessed as protection against scPTZ-induced tonic-clonic seizures at 100 mg/kg, ip measured after 4 hrs relative to control; format: functional, organism-based; set-up: dose 100 mg/kg; in short: as §3
Mus musculus [11] = test: Anticonvulsant activity in Swiss albino mouse assessed as protection against maximal electric shock-induced tonic-clonic seizures at 100 mg/kg, ip measured after 0.5 hrs relative to control; format: functional; in short: as §2
Mus musculus [12] = test: Anticonvulsant activity in Swiss albino mouse assessed as protection against maximal electric shock-induced tonic-clonic seizures at 30 mg/kg, ip measured after 4 hrs relative to control; format: functional; in short: as §2
Mus musculus [13] = test: Anticonvulsant activity in Swiss albino mouse assessed as protection against scPTZ-induced tonic-clonic seizures at 100 mg/kg, ip measured after 0.5 hrs relative to control; format: functional, organism-based; set-up: dose 100 mg/kg; in short: as §3
Mus musculus [14] = test: Anticonvulsant activity in ip dosed Swiss albino mouse assessed as time of maximal protection against maximal electric shock-induced tonic-clonic seizures; format: functional
In short: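 Ip-dosed male Swiss albino mice (vehicle 30% PEG 400/10% water) tested in the MES test (ear-clip electroshock, endpoint abolition of hind-limb tonic extension) at several times after dosing. The maximal time effect is the time of peak protection.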

Mus musculus [15] = organism: Mus musculus; test: Ratio of phenytoin ED50 to compound ED50 for protection against maximal electric shock-induced tonic-clonic seizures in Swiss albino mouse; format: functional
Mus musculus [16] = test: Anticonvulsant activity in ip dosed Swiss albino mouse assessed as protection against maximal electric shock-induced tonic-clonic seizures measured up to 4 hrs; format: functional
In short: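 Male Swiss albino mice given test substances ip in 30% PEG 400/10% water. Various doses, each group of six mice, tested by MES at the maximal time effect. Protection means no hind-limb tonic extension after ear-clip electroshock. ED50 and 95% confidence intervals computed by the Litchfield–Wilcoxon method.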

Mus musculus [17] = organism: Mus musculus; test: Ratio of valproic acid ED50 to compound ED50 for protection against maximal electric shock-induced tonic-clonic seizures in Swiss albino mouse; format: functional
Mus musculus [18] = organism: Mus musculus; test: Ratio of trimathadione ED50 to compound ED50 for protection against maximal electric shock-induced tonic-clonic seizures in Swiss albino mouse; format: functional

| SMILES | Activity (Mus musculus [1]) | Activity (Mus musculus [2]) | Activity (Mus musculus [3]) | Activity (Mus musculus [4]) | Activity (Mus musculus [5]) | Activity (Mus musculus [6]) | Activity (Mus musculus [7]) | Activity (Mus musculus [8]) | Activity (Mus musculus [9]) | Activity (Mus musculus [10]) | Activity (Mus musculus [11]) | Activity (Mus musculus [12]; route intraperitoneal) | Activity (Mus musculus [13]) | Activity (Mus musculus [12]) | Time (Mus musculus [14]) | Ratio ED50 (Mus musculus [15]) | ED50 (Mus musculus [16]) | Ratio ED50 (Mus musculus [17]) | Ratio ED50 (Mus musculus [18]) | Activity (Mus musculus [11]; route intraperitoneal) |
| --- | --- | --- | --- | --- | --- | --- | --- | --- | --- | --- | --- | --- | --- | --- | --- | --- | --- | --- | --- | --- |
| CCCNC(=O)C(C)(C)O | Non-toxic | Active | Non-toxic | Non-toxic | inactive | Non-toxic | inactive | Non-toxic | inactive | inactive | Active | 100% | inactive | – | – | – | – | – | – | – |
| CCCN1C(=O)C(C)(C)OS1(=O)=O | Non-toxic | Active | Non-toxic | Non-toxic | Active | Non-toxic | inactive | Non-toxic | inactive | inactive | Active | – | inactive | inactive | – | – | – | – | – | – |
| CCCCN1C(=O)C(C)(C)OS1(=O)=O | Non-toxic | Active | Non-toxic | Non-toxic | Active | Non-toxic | Active | Non-toxic | Active | Active | inactive | – | inactive | Active | 2 h | 90 | 0.06 mg/kg | 4700 | 10000 | – |
| CC(C)(O)C(=O)NC1CCCCC1 | Non-toxic | Active | Non-toxic | Non-toxic | Active | Non-toxic | inactive | Non-toxic | inactive | inactive | – | 100% | inactive | – | 0.5 h | – | 25.2 mg/kg | – | – | 100% |
| CC(C)(O)C(=O)NCc1ccccc1 | Non-toxic | Active | Non-toxic | Non-toxic | inactive | Non-toxic | inactive | Non-toxic | Active | Active | – | – | Active | Active | 0.25 h | – | 9.1 mg/kg | 30 | – | 100% |
| CC1(C)OS(=O)(=O)N(CCc2ccccc2)C1=O | Non-toxic | Active | Non-toxic | Non-toxic | Active | Non-toxic | inactive | Non-toxic | Active | Active | Active | – | Active | Active | 2 h | – | 91.1 mg/kg | – | – | – |
| CC1(C)OS(=O)(=O)N(Cc2ccccc2)C1=O | Non-toxic | Active | Non-toxic | Non-toxic | Active | Non-toxic | inactive | Non-toxic | inactive | inactive | Active | 100% | Active | – | 4 h | – | 15.1 mg/kg | 19 | 40 | – |
| CN1C(=O)OC(C)(C)C1=O [TRIMETHADIONE] | – | – | – | – | – | – | – | – | – | – | – | – | – | – | 0.5 h | – | 627 mg/kg | – | – | – |
| O=C1NC(=O)C(c2ccccc2)(c2ccccc2)N1 [PHENYTOIN] | – | – | – | – | – | – | – | – | – | – | – | – | – | – | 1 h | – | 5.54 mg/kg | – | – | – |
| CC(C)(O)C(=O)NCCc1ccccc1 | Non-toxic | Active | Non-toxic | Non-toxic | Active | Non-toxic | inactive | Non-toxic | inactive | Active | – | – | Active | Active | 1 h | – | 53.9 mg/kg | – | – | 100% |
| CCCCNC(=O)C(O)(c1ccccc1)c1ccccc1 | Non-toxic | Active | Non-toxic | Non-toxic | Active | Non-toxic | inactive | Non-toxic | inactive | inactive | – | 100% | inactive | – | – | – | – | – | – | 100% |
| CCCCNC(=O)C(C)(C)O | Non-toxic | inactive | Non-toxic | Non-toxic | Active | Non-toxic | Active | Non-toxic | Active | Active | – | – | inactive | Active | 6 h | – | 44.6 mg/kg | – | – | 100% |
